In ChEMBL document CHEMBL1154732, “A 4-aminoquinoline derivative that markedly sensitizes tumor cell killing by Akt inhibitors with a minimum cytotoxicity to non-cancer cells” (2010):

Key:
Assay type in all cases: functional
MCF7 [1] = test: Cytotoxicity against human MCF7 cells after 48 hrs by SRB assay in presence of 0.4 uM 1-(1-(4-(7-phenyl-1H-imidazo[4,5-g]quinoxalin-6-yl)benzyl)piperidin-4-yl)-1H-benzo[d]imidazol-2(3H)-one
Summary of the method: (§1)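 Breast cancer cells were grown in RPMI 1640 with 10% FBS and 2 mM L-glutamine at 37 °C, 5% CO2, seeded at 5000–10,000/well and allowed 24 h before dosing. Compounds were given as seven serially diluted concentrations for 48 h, with any partner drug held constant, at ≤0.1% final DMSO. Cells were TCA-fixed, SRB-stained and read at 515–564 nm. GI50 came from a variable-slope sigmoidal fit of growth relative to time-zero and untreated wells; values are means of triplicates from ≥3 experiments.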

MDA-MB-231 [2] = test: Cytotoxicity against human MDA-MB-231 cells after 48 hrs by SRB assay in presence of 0.04 uM (E)-5-(benzo[d]thiazol-2-yl)-3-ethyl-2-(2-(methyl(phenyl)amino)vinyl)-1-phenyl-1H-benzo[d]imidazol-3-ium iodide; settings: MDA-MB-231, 48 h; summary of the method: as §1
[3] = Cytotoxicity against human 184B5 cells after 48 hrs by SRB assay in presence of 0.4 uM 1-(1-(4-(7-phenyl-1H-imidazo[4,5-g]quinoxalin-6-yl)benzyl)piperidin-4-yl)-1H-benzo[d]imidazol-2(3H)-one
Summary of the method: (§2)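 184B5 immortalized breast epithelial cells were grown in mammary epithelial basal medium with MEGM supplements at 37 °C, 5% CO2. Cells (5000–10,000/well) were preincubated 24 h, then exposed to seven concentrations for 48 h, with the listed partner drug fixed at its stated level. Cells were TCA-fixed, SRB-stained and read at 515–564 nm. Final DMSO was ≤0.1%.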

MDA-MB-468 [4] = test: Cytotoxicity against human MDA-MB-468 cells after 48 hrs by SRB assay in presence of 3.5 uM 4-(2-chloro-10H-phenoxazin-10-yl)-N,N-diethylbutan-1-amine hydrochloride; settings: MDA-MB-468, 48 h; summary of the method: as §1
MDA-MB-468 [5] = test: Cytotoxicity against human MDA-MB-468 cells after 48 hrs by SRB assay in presence of 0.5 uM 2-morpholino-8-phenyl-4H-chromen-4-one; settings: MDA-MB-468, 48 h; summary of the method: as §1
MCF7 [6] = test: Cytotoxicity against human MCF7 cells after 48 hrs by SRB assay; settings: MCF7, 48 h; summary of the method: as §1
MCF7 [7] = test: Cytotoxicity against human MCF7 cells after 48 hrs by SRB assay in presence of 0.5 uM 2-morpholino-8-phenyl-4H-chromen-4-one; settings: MCF7, 48 h; summary of the method: as §1
[8] = Cytotoxicity against human 184B5 cells after 48 hrs by SRB assay in presence of 3.5 uM 4-(2-chloro-10H-phenoxazin-10-yl)-N,N-diethylbutan-1-amine hydrochloride; settings: 184B5, 48 h; summary of the method: as §2
MCF7 [9] = test: Cytotoxicity against human MCF7 cells after 48 hrs by SRB assay in presence of 0.04 uM (E)-5-(benzo[d]thiazol-2-yl)-3-ethyl-2-(2-(methyl(phenyl)amino)vinyl)-1-phenyl-1H-benzo[d]imidazol-3-ium iodide; settings: MCF7, 48 h; summary of the method: as §1
MCF7 [10] = test: Cytotoxicity against human MCF7 cells after 48 hrs by SRB assay in presence of 3.5 uM 4-(2-chloro-10H-phenoxazin-10-yl)-N,N-diethylbutan-1-amine hydrochloride; settings: MCF7, 48 h; summary of the method: as §1
MDA-MB-231 [11] = test: Cytotoxicity against human MDA-MB-231 cells after 48 hrs by SRB assay in presence of 3.5 uM 4-(2-chloro-10H-phenoxazin-10-yl)-N,N-diethylbutan-1-amine hydrochloride; settings: MDA-MB-231, 48 h; summary of the method: as §1
[12] = Cytotoxicity against human 184B5 cells after 48 hrs by SRB assay in presence of 0.5 uM 2-morpholino-8-phenyl-4H-chromen-4-one; settings: 184B5, 48 h; summary of the method: as §2
[13] = Cytotoxicity against human 184B5 cells after 48 hrs by SRB assay; settings: 184B5, 48 h; summary of the method: as §2
MDA-MB-468 [14] = test: Cytotoxicity against human MDA-MB-468 cells after 48 hrs by SRB assay in presence of 0.04 uM (E)-5-(benzo[d]thiazol-2-yl)-3-ethyl-2-(2-(methyl(phenyl)amino)vinyl)-1-phenyl-1H-benzo[d]imidazol-3-ium iodide; settings: MDA-MB-468, 48 h; summary of the method: as §1
MDA-MB-231 [15] = test: Cytotoxicity against human MDA-MB-231 cells after 48 hrs by SRB assay in presence of 0.4 uM 1-(1-(4-(7-phenyl-1H-imidazo[4,5-g]quinoxalin-6-yl)benzyl)piperidin-4-yl)-1H-benzo[d]imidazol-2(3H)-one; summary of the method: as §1
MDA-MB-468 [16] = test: Cytotoxicity against human MDA-MB-468 cells after 48 hrs by SRB assay; settings: MDA-MB-468, 48 h; summary of the method: as §1
MDA-MB-468 [17] = test: Cytotoxicity against human MDA-MB-468 cells after 48 hrs by SRB assay in presence of 0.4 uM 1-(1-(4-(7-phenyl-1H-imidazo[4,5-g]quinoxalin-6-yl)benzyl)piperidin-4-yl)-1H-benzo[d]imidazol-2(3H)-one; summary of the method: as §1
MDA-MB-231 [18] = test: Cytotoxicity against human MDA-MB-231 cells after 48 hrs by SRB assay in presence of 0.5 uM 2-morpholino-8-phenyl-4H-chromen-4-one; settings: MDA-MB-231, 48 h; summary of the method: as §1
MDA-MB-231 [19] = test: Cytotoxicity against human MDA-MB-231 cells after 48 hrs by SRB assay; settings: MDA-MB-231, 48 h; summary of the method: as §1
[20] = Cytotoxicity against human 184B5 cells after 48 hrs by SRB assay in presence of 0.04 uM (E)-5-(benzo[d]thiazol-2-yl)-3-ethyl-2-(2-(methyl(phenyl)amino)vinyl)-1-phenyl-1H-benzo[d]imidazol-3-ium iodide; settings: 184B5, 48 h; summary of the method: as §2

Row | SMILES | GI50 (MCF7 [1]) [µM] | GI50 (MDA-MB-231 [2]) [µM] | GI50 [3] [µM] | GI50 (MDA-MB-468 [4]) [µM] | GI50 (MDA-MB-468 [5]) [µM] | GI50 (MCF7 [6]) [µM] | GI50 (MCF7 [7]) [µM] | GI50 [8] [µM] | GI50 (MCF7 [9]) [µM] | GI50 (MCF7 [10]) [µM] | GI50 (MDA-MB-231 [11]) [µM] | GI50 [12] [µM] | GI50 [13] [µM] | GI50 (MDA-MB-468 [14]) [µM] | GI50 (MDA-MB-231 [15]) [µM] | GI50 (MDA-MB-468 [16]) [µM] | GI50 (MDA-MB-468 [17]) [µM] | GI50 (MDA-MB-231 [18]) [µM] | GI50 (MDA-MB-231 [19]) [µM] | GI50 [20] [µM]
1 | CN(C)CCNc1ccnc2cc(Cl)ccc12 | 3.32 | 5.66 | > 20 | 3.24 | 19.3 | 15.4 | 7.54 | > 20 | 4.96 | 7.37 | 0.74 | > 20 | 44.5 | 3.43 | 2.87 | 13.3 | 6.5 | 9.88 | 8.59 | > 20
2 | CCCCNc1ccnc2cc(Cl)ccc12 | 5.6 | 12.3 | 16.6 | 4.3 | 7.42 | 8.45 | 9.55 | 19.4 | 10.2 | 11.4 | 6.5 | > 20 | 18.4 | 3.95 | 8.8 | 6.02 | 7.09 | 11.3 | 15.9 | > 20
3 | CN(C)CCNc1ccnc2cc(F)ccc12 | 1.73 | 2.5 | > 20 | 4.61 | 7.62 | 3.42 | 2.64 | > 20 | 2.56 | 3.26 | 2 | > 20 | 40.4 | 4.87 | 1.94 | 8.73 | 4.95 | 9.45 | 7.08 | > 20
4 | COc1ccc2c(NCCN(C)C)ccnc2c1 | 1.82 | 4.49 | > 20 | 5.66 | 7.62 | 3.89 | 2.65 | > 20 | 3.54 | 3.66 | 1.24 | > 20 | 44.6 | 5.85 | 0.74 | 4.8 | 5.91 | 9.45 |  | > 20
5 | CCN(CC)CCCC(C)Nc1ccnc2cc(Cl)ccc12 (stereo unspecified) [CHLOROQUINE PHOSPHATE] | 5.51 | 8.33 | > 20 | 2.81 | 9.14 |  | 7.71 | > 20 | 7.54 | 11.8 | 6.08 | > 20 | 76.1 | 6.53 | 12.6 |  | 6.83 | 18.8 |  | > 20
6 | CCCCNc1ccnc2cc(F)ccc12 | 1.63 | 7.25 | 14.9 | 1.44 | 3.5 | 1.98 | 3.17 | 8.19 | 5.78 | 3.7 | 3.74 | 12.5 | 18.7 | 2.69 | 5.63 | 1.41 | 2.09 | 12.3 | 6.32 | 12.4
